{
  "source": "ChEMBL document CHEMBL1133254",
  "about": "“One-pot synthesis and biological evaluation of aspergillamides and analogues” (Bioorg Med Chem Lett, 2000)",
  "key": {"MCF7 [1]": {"tested_on": "MCF7", "test": "Compound was tested for cytotoxicity against MCF-7 cell line; Active", "format": "functional, cell-based", "conditions": "Homo sapiens"}, "Candida albicans": {"tested_on": "Candida albicans", "test": "Compound ( at <100 uM) was tested for growth inhibition against Candida albicans", "format": "functional"}, "Staphylococcus aureus": {"tested_on": "Staphylococcus aureus", "test": "Compound ( at <100 uM) was tested for growth inhibition against Staphylococcus aureus", "format": "functional"}, "Bacillus subtilis": {"tested_on": "Bacillus subtilis", "test": "Compound ( at <100 uM) was tested for growth inhibition against Bacillus subtilis", "format": "functional"}, "HCT-116": {"tested_on": "HCT-116", "test": "Cytotoxicity against HCT 116 cell line", "format": "functional, cell-based", "conditions": "Homo sapiens"}, "MCF7 [2]": {"tested_on": "MCF7", "test": "Inhibitory concentration against MCF-7 cell line", "format": "functional, cell-based", "conditions": "Homo sapiens", "procedure,_shortened": "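MCF-7 cells maintained in RPMI-1640 with 5% FCS at 37 °C under 5% CO2. Test material came from dilution plates prepared from the one-pot Ugi synthesis plates. Each sample was screened at five concentrations, and an approximate IC50 was estimated from the results.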"}},
  "note": "Calls of active or inactive are those of the source. The calls are words filed in the database; no cut-off is given here.",
  "data": [
    {"smiles": "CC(=O)NCC(=O)N1C(C(=O)N/C=C\\c2c[nH]c3cc(OCc4ccccc4)ncc23)CSC1(C)C", "note": "(stereo unspecified)", "values": [
      {"measurement": "Cytotoxicity", "setting": "MCF7 [1]", "result": "Active"}
    ]},
    {"smiles": "CC(=O)N[C@H](CC(C)C)C(=O)N(C)C(Cc1ccccc1)C(=O)N/C=C\\c1c[nH]c2cc(OCc3ccccc3)ncc12", "note": "(stereo partly specified)", "values": [
      {"measurement": "Inhibition", "setting": "Candida albicans", "result": 100, "unit": "%"}
    ]},
    {"smiles": "CC(=O)N[C@H](CC(C)C)C(=O)N1C(C(=O)N/C=C\\c2c[nH]c3ccccc23)CSC1(C)C", "note": "(stereo partly specified)", "values": [
      {"measurement": "Inhibition", "setting": "Staphylococcus aureus", "result": 100, "unit": "%"},
      {"measurement": "Inhibition", "setting": "Bacillus subtilis", "result": 100, "unit": "%"}
    ]},
    {"smiles": "CC(=O)N[C@H](CC(C)C)C(=O)N(CCc1c[nH]c2ccccc12)CC(=O)N/C=C\\c1c[nH]c2cc(OCc3ccccc3)ncc12", "values": [
      {"measurement": "Inhibition", "setting": "Staphylococcus aureus", "result": 100, "unit": "%"},
      {"measurement": "Inhibition", "setting": "Bacillus subtilis", "result": 100, "unit": "%"}
    ]},
    {"smiles": "CC(=O)NC(C(=O)N(C)C(C(=O)N/C=C\\c1c(CC=C(C)C)[nH]c2ccccc12)C(C)C)C(C)C", "note": "(stereo unspecified)", "values": [
      {"measurement": "IC50", "setting": "HCT-116", "result": 16, "unit": "µg/mL"}
    ]},
    {"smiles": "CC(=O)N1CCC[C@H]1C(=O)N(C1CCCCC1)C1(C(=O)N/C=C\\c2c[nH]c3ccccc23)CCCCC1", "values": [
      {"measurement": "IC50", "setting": "MCF7 [2]", "result": 400, "unit": "nM"}
    ]},
    {"smiles": "CC(=O)NC(CC(C)C)C(=O)N(C)C(Cc1ccccc1)C(=O)N/C=C\\c1c[nH]c2ccccc12", "note": "(stereo unspecified)", "values": [
      {"measurement": "IC50", "setting": "HCT-116", "result": 16, "unit": "µg/mL"}
    ]},
    {"smiles": "CC(=O)N[C@H](CC(C)C)C(=O)N(CCCCCO)C1(C(=O)N/C=C\\c2c[nH]c3cc(OCc4ccccc4)ncc23)CCN(Cc2ccccc2)CC1", "values": [
      {"measurement": "Cytotoxicity", "setting": "MCF7 [1]", "result": "Active"}
    ]},
    {"smiles": "CC(=O)NCC(=O)N(CCCCCO)C1(C(=O)N/C=C\\c2c[nH]c3ccccc23)CCN(Cc2ccccc2)CC1", "values": [
      {"measurement": "Inhibition", "setting": "Candida albicans", "result": 100, "unit": "%"}
    ]},
    {"smiles": "CC(=O)N[C@H](CC(C)C)C(=O)N1C(C(=O)N/C=C\\c2c[nH]c3cc(OCc4ccccc4)ncc23)CSC1(C)C", "note": "(stereo partly specified)", "values": [
      {"measurement": "Inhibition", "setting": "Staphylococcus aureus", "result": 100, "unit": "%"},
      {"measurement": "Cytotoxicity", "setting": "MCF7 [1]", "result": "Active"},
      {"measurement": "Inhibition", "setting": "Bacillus subtilis", "result": 100, "unit": "%"}
    ]},
    {"smiles": "CC(=O)NCC(=O)N(CCc1c[nH]c2ccccc12)CC(=O)N/C=C\\c1c[nH]c2cc(OCc3ccccc3)ncc12", "values": [
      {"measurement": "Cytotoxicity", "setting": "MCF7 [1]", "result": "Active"}
    ]},
    {"smiles": "CC(=O)N[C@H](CC(C)C)C(=O)N(C)C(Cc1ccccc1)C(=O)N/C=C\\c1c[nH]c2ccccc12", "note": "(stereo partly specified)", "values": [
      {"measurement": "IC50", "setting": "MCF7 [2]", "result": 300, "unit": "nM"}
    ]},
    {"smiles": "CC(=O)NCC(=O)N(CCc1c[nH]c2ccccc12)CC(=O)N/C=C\\c1c[nH]c2ccccc12", "values": [
      {"measurement": "IC50", "setting": "MCF7 [2]", "result": 4100, "unit": "nM"}
    ]},
    {"smiles": "CC(=O)N1CCCC1C(=O)N(C)C(Cc1ccccc1)C(=O)N/C=C\\c1c[nH]c2cc(OCc3ccccc3)ncc12", "note": "(stereo unspecified)", "values": [
      {"measurement": "IC50", "setting": "MCF7 [2]", "result": 1900, "unit": "nM"},
      {"measurement": "Cytotoxicity", "setting": "MCF7 [1]", "result": "Active"}
    ]},
    {"smiles": "CC(=O)N1CCC[C@@H]1C(=O)N(CCc1c[nH]c2ccccc12)CC(=O)N/C=C\\c1c[nH]c2cc(OCc3ccccc3)ncc12", "values": [
      {"measurement": "Inhibition", "setting": "Staphylococcus aureus", "result": 100, "unit": "%"},
      {"measurement": "Inhibition", "setting": "Bacillus subtilis", "result": 100, "unit": "%"}
    ]},
    {"smiles": "O=C(/C=C/c1c[nH]c2ccccc12)N/C=C/c1c[nH]c2ccccc12", "note": "[CHONDRIAMIDE A]", "values": [
      {"measurement": "IC50", "setting": "HCT-116", "result": 16, "unit": "µg/mL"}
    ]},
    {"smiles": "CC(=O)N[C@H](CC(C)C)C(=O)N(CCc1c[nH]c2ccccc12)CC(=O)N/C=C\\c1c[nH]c2ccccc12", "values": [
      {"measurement": "IC50", "setting": "MCF7 [2]", "result": 49900, "unit": "nM"}
    ]},
    {"smiles": "CCC(C)CC(C(=O)N/C=C\\c1c[nH]c2ccccc12)N(C)Cc1ccc(O)cc1", "note": "(stereo unspecified) [ARAGILAMIDE]", "values": [
      {"measurement": "IC50", "setting": "HCT-116", "result": 16, "unit": "µg/mL"}
    ]},
    {"smiles": "CC(=O)NCC(=O)N(CCCCCO)C1(C(=O)N/C=C\\c2c[nH]c3cc(OCc4ccccc4)ncc23)CCN(Cc2ccccc2)CC1", "values": [
      {"measurement": "Cytotoxicity", "setting": "MCF7 [1]", "result": "Active"}
    ]},
    {"smiles": "CC(=O)NCC(=O)N1C(C(=O)N/C=C\\c2c[nH]c3ccccc23)CSC1(C)C", "note": "(stereo unspecified)", "values": [
      {"measurement": "Inhibition", "setting": "Candida albicans", "result": 100, "unit": "%"}
    ]}
  ]
}
